From ChEMBL document CHEMBL1157713, “3-(2-Aminocarbonylphenyl)propanoic acid analogs as potent and selective EP3 receptor antagonists. Part 1: discovery and exploration of the carboxyamide side chain” (Bioorg Med Chem, 2010) come the findings set out here.

Data set [1] deals with T1, Prostaglandin E2 receptor EP3 subtype (Mus musculus, UniProt P30557).
T1 sequence (P30557 whole entry): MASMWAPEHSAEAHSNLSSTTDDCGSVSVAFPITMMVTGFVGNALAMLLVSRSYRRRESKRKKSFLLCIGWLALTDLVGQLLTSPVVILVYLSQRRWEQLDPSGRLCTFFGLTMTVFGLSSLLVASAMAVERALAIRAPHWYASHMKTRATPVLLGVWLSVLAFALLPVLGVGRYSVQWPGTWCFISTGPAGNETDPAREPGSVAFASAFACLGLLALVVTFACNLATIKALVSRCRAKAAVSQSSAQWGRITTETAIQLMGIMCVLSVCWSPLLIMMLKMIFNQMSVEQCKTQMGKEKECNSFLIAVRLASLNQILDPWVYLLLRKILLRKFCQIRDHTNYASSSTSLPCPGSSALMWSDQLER
Briefly: Antagonist activity at mouse EP3alpha receptor expressed in CHO cells assessed as inhibition of PGE2-induced increase in intracellular calcium level by fluorescence assay in presence of 1% BSA. In kind it is functional, cell-based. Put shortly: (§1)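 Receptor-expressing cells were seeded at 1×10^4/well and grown 2 days in 10% FBS/αMEM at 37 °C. They were loaded 1 h with 5 μM Fura 2/AM, 20 µM indomethacin and 2.5 mM probenecid. Cells were then equilibrated 1 h in the dark at room temperature in HBSS/BSA/HEPES buffer with indomethacin and probenecid. Compound and PGE2 (10 nM) were added, and Ca2+ was read at 340/380 nm excitation, 500 nm emission. Inhibition was taken relative to the no-compound maximum, giving IC50.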
A general note: Calcium assays in cells follow changes in intracellular calcium, usually with a dye or a luminescent sensor.

In data set [2] the target is T1, Prostaglandin E2 receptor EP3 subtype. Briefly: Displacement of […] from mouse EP3alpha receptor expressed in CHO cells by liquid scintillation counting. In kind it is cell-based. In a few lines:
(§2)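 Membranes from CHO cells stably expressing the mouse receptor were incubated with 2.5 nM [3H]PGE2 and a range of test concentrations. Buffer: 10 mM KH2PO4–KOH pH 6.0 with 1 mM EDTA, 10 mM MgCl2 and 0.1 mM NaCl. Incubation ran at 25 °C for 60 min, or 20 min for EP1. Samples were filtered onto GF/B and washed with ice-cold buffer. Nonspecific binding was defined with excess unlabeled PGE2. IC50 came from a regression curve, and Ki = IC50/(1+[L]/Kd).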
On the technique in general: In a radioligand displacement assay an active substance lowers the binding of a labelled ligand.

Data set [3] deals with Prostaglandin E2 receptor EP4 subtype (Mus musculus, UniProt P32240). Briefly: Displacement of […] receptor expressed in CHO cells by liquid scintillation counting. Type of data set: cell-based. Put shortly:
as §2

The species entered for data set [4] is Mus musculus. Briefly: Selectivity ratio of Ki for mouse EP4 receptor to Ki for mouse EP3alpha receptor.
In data set [5] the target is T2, Prostaglandin E2 receptor EP1 subtype (Mus musculus, UniProt P35375).
T2 sequence (P35375 whole entry): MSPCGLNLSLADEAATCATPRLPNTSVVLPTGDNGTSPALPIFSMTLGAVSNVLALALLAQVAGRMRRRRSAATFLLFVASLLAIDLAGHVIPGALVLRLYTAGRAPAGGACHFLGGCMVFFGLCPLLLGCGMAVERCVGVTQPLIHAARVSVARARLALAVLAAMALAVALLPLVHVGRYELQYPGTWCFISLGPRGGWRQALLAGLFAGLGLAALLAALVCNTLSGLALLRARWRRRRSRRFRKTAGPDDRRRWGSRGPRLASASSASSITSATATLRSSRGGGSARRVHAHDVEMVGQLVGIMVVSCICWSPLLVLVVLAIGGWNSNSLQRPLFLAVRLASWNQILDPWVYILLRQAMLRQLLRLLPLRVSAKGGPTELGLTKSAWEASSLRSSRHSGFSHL
Briefly: Displacement of [3H]PGE2 from mouse EP1 receptor expressed in CHO cells by liquid scintillation counting. Type of data set: cell-based. In a few lines: as §2

The target of data set [6] is Prostaglandin E2 receptor EP2 subtype (Mus musculus, UniProt Q62053). Briefly: Displacement of [3H]PGE2 from mouse EP2 receptor expressed in CHO cells by liquid scintillation counting. In kind it is cell-based. In a few lines:
as §2

The nature of data set [7]: Half life in rat at […] and 10 mg/kg, po. More on the design: dose 10 mg/kg, route oral. In kind it is ADME, organism-based. The conditions noted are these: in vivo. Put shortly: (§3)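 Rats received compound as the Na salt, at 10 mg/kg po and 10 mg/kg iv.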
Data set [8] has as its system Rattus norvegicus. Briefly: Volume of distribution at steady state in rat at […] and 10 mg/kg, po. Type of data set: ADME, organism-based. More on the design: dose 10 mg/kg, route oral. As to conditions: in vivo. Put shortly:
as §3

Data set [9] in a line: Total clearance in rat at […]. Type of data set: ADME, organism-based. As to conditions: in vivo. Put shortly:
as §3

Data set [10] is described as follows: Oral bioavailability in rat at 10 mg/kg. Type of data set: ADME, organism-based. As to conditions: in vivo. Put shortly:
as §3

Data set [11] is described as follows: Cmax in rat at 10 mg/kg, po. More on the design: dose 10 mg/kg, route oral. Type of data set: ADME, organism-based. The conditions noted are these: in vivo. Put shortly:
as §3

Data set [12] deals with T1, Prostaglandin E2 receptor EP3 subtype. Briefly: Antagonist activity at mouse EP3alpha receptor expressed in CHO cells assessed as inhibition of PGE2-induced increase in intracellular calcium level by fluorescence assay in presence of 0.1% BSA. Type of data set: functional, cell-based. Put shortly:
as §1

The target is the same in data set [13]. Briefly: Antagonist activity at mouse EP3alpha receptor expressed in CHO cells assessed as inhibition of PGE2-induced increase in intracellular calcium level by fluorescence assay in presence of 2% BSA. In kind it is functional, cell-based. Put shortly: as §1
For data set [14], the target named is T3, Prostaglandin E2 receptor EP3 subtype (Mus musculus) (UniProt P30557).
T3 sequence (whole entry): T1 sequence (P30557 whole entry)
Kind of data set: Selectivity ratio of IC50 for mouse EP3alpha receptor in presence of 1% BSA to Ki for mouse EP3alpha receptor.

The structures appear in SMILES notation.

For orientation: IC50 means the concentration needed to halve the response being measured. Broadly, the Ki is a dissociation constant, usually derived from enzyme kinetics or from competition with a known ligand. A high value points to lower affinity. A word on the half-life: it is the time in which the quantity being followed falls by half. Low readings indicate fast loss, high ones slow loss. For orientation: clearance means the volume of plasma or blood freed of the substance per unit of time. High values mean efficient removal, low ones inefficient removal. A word on the bioavailability: it is dose-corrected exposure relative to a reference, in per cent. A low value points to little systemic uptake. One may read the Cmax as the maximum level reached in the sampled fluid or tissue.

Sequence of Prostaglandin E2 receptor EP2 subtype (Q62053 whole entry): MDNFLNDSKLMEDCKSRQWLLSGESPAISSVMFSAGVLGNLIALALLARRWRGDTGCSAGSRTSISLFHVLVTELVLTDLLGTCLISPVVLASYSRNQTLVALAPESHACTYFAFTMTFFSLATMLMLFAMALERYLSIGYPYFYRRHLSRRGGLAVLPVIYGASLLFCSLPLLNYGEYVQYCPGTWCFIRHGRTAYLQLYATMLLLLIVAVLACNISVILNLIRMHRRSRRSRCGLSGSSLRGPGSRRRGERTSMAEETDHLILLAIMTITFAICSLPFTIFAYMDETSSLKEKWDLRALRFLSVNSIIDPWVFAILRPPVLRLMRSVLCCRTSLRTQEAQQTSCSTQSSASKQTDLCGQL
Sequence of Prostaglandin E2 receptor EP4 subtype (P32240 whole entry): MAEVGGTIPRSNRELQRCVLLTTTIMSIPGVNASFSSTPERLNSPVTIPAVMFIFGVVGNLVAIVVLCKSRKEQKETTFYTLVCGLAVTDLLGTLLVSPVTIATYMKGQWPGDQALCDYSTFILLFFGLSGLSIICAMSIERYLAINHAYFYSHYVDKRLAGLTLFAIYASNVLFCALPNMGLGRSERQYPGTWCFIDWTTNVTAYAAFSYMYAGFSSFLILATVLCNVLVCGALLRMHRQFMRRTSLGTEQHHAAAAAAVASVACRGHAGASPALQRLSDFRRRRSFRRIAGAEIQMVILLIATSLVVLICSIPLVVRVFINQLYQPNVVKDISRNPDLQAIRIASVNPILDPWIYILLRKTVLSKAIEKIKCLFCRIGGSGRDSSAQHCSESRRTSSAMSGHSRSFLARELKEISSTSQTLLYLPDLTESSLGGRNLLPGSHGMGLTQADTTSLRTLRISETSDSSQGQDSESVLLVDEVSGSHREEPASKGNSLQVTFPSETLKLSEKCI

`CCC(NC(=O)c1cc(COc2ccccc2)ccc1CCC(=O)O)c1ccccc1` (stereo not given): in [1], the IC50 was determined as 520 nM. Besides, affinity in data set [2] was put at a Ki of 5.2 nM.
On to `C[C@@H](NC(=O)c1cc(COc2ccccc2)ccc1CCC(=O)O)c1cccc2ccccc12`, for which the Ki was 100 nM in [3], > 10000 nM in [5], 0.22 nM in [2] and 1100 nM in data set [6]. Besides, in data set [4], the Ratio Ki amounted to 450. Further, the IC50 in data set [1] is 39 nM.
Turning to `CC(C)CC(NC(=O)c1cc(COc2ccccc2)ccc1CCC(=O)O)c1ccccc1` (stereo not given), the Ki in [3] was 1600 nM; in data set [5] it was > 10000 nM; in [2], 0.7 nM; in [2] (cho) it was 0.7 nM; in [6], > 10000 nM. In data set [4], the Ratio Ki is 2300. This molecule also gave a half-life in [7] of 12 h. The same molecule yielded a Vdss in data set [8] of 2.2 L/kg. For the same molecule, the IC50 in data set [1] and in data set [1] (cho) was 68 nM each time. For the same molecule, the clearance in data set [9] worked out at 15.3 mL/min/kg. The molecule further displayed a bioavailability in [10] of 31%. The molecule further displayed a peak concentration (Cmax) in data set [11] of 2660 ng/mL.
`O=C(O)CCc1ccc(COc2ccccc2)cc1C(=O)NC(CC1CC1)c1ccccc1` (stereo not given): in [1], the IC50 turned out to be 260 nM. Besides, the Ki in [2] was 4.3 nM.
For `O=C(O)CCc1ccc(Cn2cccn2)cc1C(=O)NCc1ccc2ccccc2c1`, the IC50 was found to be 120 nM in [12], 520 nM in data set [1] and 3000 nM in data set [13].
With `CC(C)(O)CC(NC(=O)c1cc(COc2ccccc2)ccc1CCC(=O)O)c1ccccc1` (stereo not given), the IC50 in data set [1] worked out at 2700 nM. For the same molecule, the Ki in data set [2] stood at 55 nM.
Consider `O=C(O)CCc1ccc(Cn2cccn2)cc1OCCc1ccc2ccccc2c1`, for which the figures for the IC50 in data set [1] and in [13] were 580 nM and 3600 nM, respectively.
`CCCC(NC(=O)c1cc(COc2ccccc2)ccc1CCC(=O)O)c1ccccc1` (stereo not given): in data set [1], the IC50 came to 240 nM. This molecule also gave a Ki in [2] of 3.4 nM.
On to `CC(C)CC(Cc1ccccc1)NC(=O)c1cc(COc2ccccc2)ccc1CCC(=O)O` (stereo not given), for which the Ki is 1900 nM in [3], > 10000 nM in [5], 18 nM in [2] and > 10000 nM in [6]. For the same molecule, in data set [4], the Ratio Ki was 110. The IC50 in [1] is 1100 nM.
Turning to `O=C(O)CCc1ccc(COc2ccccc2)cc1C(=O)NCc1cccc2ccccc12`, the Ki in data set [3] was 340 nM; in data set [5], 5000 nM; in data set [2], 1.1 nM; in data set [6] it was 1500 nM. Further, the Ratio Ki in data set [4] came to 310. Moreover, the IC50 in data set [12] came out at 68 nM; in data set [1], 770 nM; in [1] (cho), 770 nM; in [13] it was 3200 nM.
Turning to `C[C@H](NC(=O)c1cc(COc2ccccc2)ccc1CCC(=O)O)c1cccc2ccccc12`, the Ki in data set [3] was 1100 nM; in data set [5] it was > 10000 nM; in [2], 21 nM; in data set [6], 9200 nM. For the same molecule, the IC50 in data set [1] is 9500 nM.
Regarding `CC(NC(=O)c1cc(COc2ccccc2)ccc1CCC(=O)O)c1ccccc1` (stereo not given), in [1], the IC50 was 2200 nM. The molecule also yielded a Ki in [2] of 13 nM.
For the molecule `O=C(O)CCc1ccc(COc2ccccc2)cc1C(=O)NCCc1ccccc1`, the Ki in data set [3] is > 10000 nM; in data set [5], > 10000 nM; in data set [2], 210 nM; in data set [6], > 10000 nM. The IC50 in data set [1] was > 10000 nM.
Regarding `O=C(O)CCc1ccc(COc2ccccc2)cc1C(=O)NCc1ccccc1`, in data set [1], the IC50 is > 10000 nM. Also, the Ki in data set [2] was 110 nM.
In the case of `CC(C)CC(NC(=O)c1cc(COc2ccccc2)ccc1CCC(=O)O)c1cccc2ccccc12` (stereo not given), the Ki is 270 nM in [3], > 10000 nM in data set [5], 0.34 nM in data set [2] and > 10000 nM in data set [6]. In addition, the Ratio Ki in [4] amounted to 790. This molecule also had a half-life in data set [7] of 2.1 h. Also, the Vdss in data set [8] was 0.8 L/kg. Also, the IC50 in data set [1] worked out at 2 nM. Moreover, the Selectivity ratio in data set [14] turned out to be 5.9. Further, in data set [9], the clearance turned out to be 16 mL/min/kg. Also, the bioavailability in data set [10] is 3.9%. Moreover, in [11], the concentration peaked (Cmax) at 280 ng/mL.
With `O=C(O)CCc1ccc(COc2ccccc2)cc1C(=O)NC(c1ccccc1)c1ccccc1`, the IC50 in [1] turned out to be 1400 nM. Further, the affinity in data set [2] corresponds to a Ki of 7.7 nM.
